Laboratory results from ChEMBL document CHEMBL3244088, “Antitumor agents 32. Synthesis and antitumor activity of cyclopentenone derivatives related to helenalin” (1978).
In brackets after ≈: the same amount, converted by molar mass.

Tests used:
Format in all cases: functional
[1] = tested on: P388; assay: Antitumor activity against mouse P388 cells allografted in DBA/2 mouse assessed as increase in survival rate at 5 mg/kg/day, ip administered for 2 weeks relative to control; conditions: route intraperitoneal
[2] = tested on: W256; assay: Antitumor activity against […] allografted in Sprague-Dawley rat assessed as increase in survival rate at 2.5 mg/kg/day, ip relative to control; conditions: route intraperitoneal
Outline: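 Walker 256 ascites carcinosarcoma: 10^6 tumor cells implanted ip into male Sprague-Dawley rats (~80 g), with daily ip dosing of compounds. Result expressed as T/C; a T/C ≥ 125% counts as active. Melphalan was the positive standard. Animal numbers per group were recorded for each test.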

[3] = Cytotoxicity against human Hep2 cells assessed a growth inhibition by rapid microtiter technique; conditions: HEp-2, read-out: ED50 (the source's name)
Outline: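 Human laryngeal epidermoid carcinoma H.Ep.-2 cells run in a rapid microtiter cytotoxicity assay. ED50 is calculated as the dose that inhibits net cell growth to 50% of control growth. Compounds with ED50 ≤ 4 µg/mL are scored active.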

[4] = tested on: P388; assay: Antitumor activity against mouse P388 cells allografted in DBA/2 mouse assessed as increase in survival rate at 4 mg/kg/day, ip administered for 2 weeks relative to control; conditions: route intraperitoneal
[5] = tested on: W256; assay: Antitumor activity against […] allografted in Sprague-Dawley rat assessed as increase in survival rate at 1.25 mg/kg/day, ip relative to control; conditions: route intraperitoneal
[6] = tested on: P388; assay: Antitumor activity against mouse P388 cells allografted in DBA/2 mouse assessed as increase in survival rate at 25 mg/kg/day, ip administered for 2 weeks relative to control; conditions: route intraperitoneal
[7] = tested on: P388; assay: Antitumor activity against mouse P388 cells allografted in DBA/2 mouse assessed as increase in survival rate at 16.8 mg/kg/day, ip administered for 2 weeks relative to control; conditions: route intraperitoneal

Row | SMILES | T/C [1] [%] | T/C [2] [%] | EC50 [3] [mg/L] | T/C [4] [%] | T/C [5] [%] | T/C [6] [%] | T/C [7] [%]
1 | CC1(CO)CC=CC1=O (stereo not drawn) | 105 | 100 | 15.8 (≈ 125 µM) | – | – | – | –
2 | CC(=O)OCC1(C)CC=CC1=O (stereo not drawn) | 105 | 105 | 18.3 (≈ 109 µM) | – | – | – | –
3 | CC1(COC(=O)/C=C/c2ccccc2)CC=CC1=O (stereo not drawn) | – | 136 | 3.5 (≈ 13.7 µM) | 131 | – | – | –
4 | COc1cc(C(=O)OCC2(C)CC=CC2=O)cc(OC)c1OC (stereo not drawn) | 140 | – | 3.6 (≈ 11.2 µM) | – | 223 | – | –
5 | CC1(COC(=O)CCCCCCCCC(=O)OCC2(C)CC=CC2=O)CC=CC1=O (stereo not drawn) | – | 108 | 14.6 (≈ 34.9 µM) | 109 | – | – | –
6 | CCOC(=O)C1(C)CC=CC1=O (stereo not drawn) | 103 | 103 | 17.2 (≈ 102 µM) | – | – | – | –
7 | O=C1C=CCC1 | 121 | 188 | > 50 | – | – | – | –
8 | CCOC(=O)/C=C/c1ccccc1 [ETHYL CINNAMATE] | – | – | > 50 | – | – | – | –
9 | O=c1[nH]cc(F)c(=O)[nH]1 [FLUOROURACIL] | – | – | – | – | – | 186 | –
10 | C=C1C(=O)O[C@@H]2C[C@@H](C)[C@@H]3C=CC(=O)[C@@]3(C)[C@@H](O)[C@H]12 [HELENALIN] | – | 316 | 0.08 (≈ 0.305 µM) | – | – | – | 127
11 | N[C@@H](Cc1ccc(N(CCCl)CCCl)cc1)C(=O)O [MELPHALAN] | – | 317 | – | – | – | 168 | –
